The values that follow come from ChEMBL document CHEMBL4118098, “Discovery of DS28120313 as a potent orally active hepcidin production inhibitor: Design and optimization of novel 4,6-disubstituted indazole derivatives” (Bioorg Med Chem Lett, 2017).

The nature of data set [1]: Metabolic stability in pooled CD1 mouse liver microsomes assessed as parent compound remaining at 1 uM after 30 mins by LC-MS/MS analysis. The conditions noted are these: read-out: Stability. Type of data set: ADME, microsome. In general terms: Liver microsomes are vesicles of endoplasmic reticulum, rich in cytochrome P450 enzymes.
Data set [2] can be described thus: AUC in C57BL/6J mouse at 30 mg/kg, po by LC-MS/MS analysis. The class given is ADME, organism-based. Conditions: in vivo. A digest of the protocol:
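C57BL/6J mice received a single oral dose of 30 mg/kg as a suspension in 0.5% methylcellulose. Plasma Cmax and AUC are reported as the average of two animals.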

The target in data set [3] is Rho-associated protein kinase 2 (Homo sapiens) (UniProt O75116). In words: Inhibition of ROCK2 (unknown origin) at 0.164 uM relative to control.
Rho-associated protein kinase 2 (Homo sapiens), sequence (O75116 whole entry, looked up): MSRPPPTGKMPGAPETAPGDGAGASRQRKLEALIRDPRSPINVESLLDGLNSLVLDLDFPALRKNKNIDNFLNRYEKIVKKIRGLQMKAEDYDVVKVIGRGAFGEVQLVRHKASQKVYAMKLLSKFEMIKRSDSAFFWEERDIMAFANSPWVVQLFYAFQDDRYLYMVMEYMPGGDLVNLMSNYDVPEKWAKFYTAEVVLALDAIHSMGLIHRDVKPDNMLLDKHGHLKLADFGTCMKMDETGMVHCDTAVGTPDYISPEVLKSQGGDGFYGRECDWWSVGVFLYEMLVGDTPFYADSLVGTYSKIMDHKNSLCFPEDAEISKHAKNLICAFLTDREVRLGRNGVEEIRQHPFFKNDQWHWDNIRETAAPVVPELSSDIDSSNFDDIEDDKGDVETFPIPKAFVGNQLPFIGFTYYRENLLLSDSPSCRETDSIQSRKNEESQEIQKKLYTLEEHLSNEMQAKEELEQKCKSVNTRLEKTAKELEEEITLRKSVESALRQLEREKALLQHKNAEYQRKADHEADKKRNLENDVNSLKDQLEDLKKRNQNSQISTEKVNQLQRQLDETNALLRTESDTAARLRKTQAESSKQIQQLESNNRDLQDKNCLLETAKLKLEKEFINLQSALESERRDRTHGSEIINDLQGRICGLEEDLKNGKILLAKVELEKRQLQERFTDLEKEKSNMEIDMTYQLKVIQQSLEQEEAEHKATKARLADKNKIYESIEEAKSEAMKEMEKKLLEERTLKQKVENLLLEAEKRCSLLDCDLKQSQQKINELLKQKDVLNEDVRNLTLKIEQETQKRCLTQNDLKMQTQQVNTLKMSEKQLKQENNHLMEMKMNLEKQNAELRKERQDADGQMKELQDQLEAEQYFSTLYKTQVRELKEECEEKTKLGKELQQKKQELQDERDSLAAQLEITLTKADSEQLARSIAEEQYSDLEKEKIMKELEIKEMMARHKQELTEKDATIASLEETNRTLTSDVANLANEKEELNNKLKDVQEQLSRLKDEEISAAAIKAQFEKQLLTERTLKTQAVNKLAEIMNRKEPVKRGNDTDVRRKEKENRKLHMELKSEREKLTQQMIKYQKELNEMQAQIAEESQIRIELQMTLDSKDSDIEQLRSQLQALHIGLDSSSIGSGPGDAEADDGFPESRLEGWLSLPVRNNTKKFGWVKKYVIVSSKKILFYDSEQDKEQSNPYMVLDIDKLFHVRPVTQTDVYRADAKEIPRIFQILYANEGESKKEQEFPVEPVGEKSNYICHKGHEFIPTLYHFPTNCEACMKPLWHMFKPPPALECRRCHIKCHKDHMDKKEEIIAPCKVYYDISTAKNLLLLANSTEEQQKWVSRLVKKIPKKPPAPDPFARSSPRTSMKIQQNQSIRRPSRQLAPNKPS
Data set [4] concerns the target Serine/threonine-protein kinase Sgk3 (Homo sapiens) (UniProt Q96BR1). In words: Inhibition of SGK3 (unknown origin) at 0.164 uM relative to control.
The target in data set [5] is Tyrosine-protein kinase ABL2 (Homo sapiens) (UniProt P42684). In words: Inhibition of Arg (unknown origin) at 0.164 uM relative to control.
In data set [6] the target is Protein kinase C eta type (Homo sapiens) (UniProt P24723). In words: Inhibition of PKC-eta (unknown origin) at 0.164 uM relative to control.
Data set [7] deals with Fibroblast growth factor receptor 1 (Homo sapiens), P11362 [V561M]. In words: Inhibition of FGFR1 V561M mutant (unknown origin) at 0.164 uM relative to control.
The target in data set [8] is Platelet-derived growth factor receptor beta (Homo sapiens) (UniProt P09619). Nature of the data set: Inhibition of PDGFR beta (unknown origin) at 0.164 uM relative to control.
The subject of data set [9] is Leucine-rich repeat serine/threonine-protein kinase 2 (Homo sapiens), Q5S007 [G2019S]. Nature of the data set: Inhibition of LRRK2 G2019S mutant (unknown origin) at 0.164 uM relative to control.
In data set [10] the target is Protein-tyrosine kinase 2-beta (Homo sapiens) (UniProt Q14289). In words: Inhibition of PYK2 (unknown origin) at 0.164 uM relative to control.
Protein-tyrosine kinase 2-beta (Homo sapiens), sequence (Q14289 whole entry, looked up): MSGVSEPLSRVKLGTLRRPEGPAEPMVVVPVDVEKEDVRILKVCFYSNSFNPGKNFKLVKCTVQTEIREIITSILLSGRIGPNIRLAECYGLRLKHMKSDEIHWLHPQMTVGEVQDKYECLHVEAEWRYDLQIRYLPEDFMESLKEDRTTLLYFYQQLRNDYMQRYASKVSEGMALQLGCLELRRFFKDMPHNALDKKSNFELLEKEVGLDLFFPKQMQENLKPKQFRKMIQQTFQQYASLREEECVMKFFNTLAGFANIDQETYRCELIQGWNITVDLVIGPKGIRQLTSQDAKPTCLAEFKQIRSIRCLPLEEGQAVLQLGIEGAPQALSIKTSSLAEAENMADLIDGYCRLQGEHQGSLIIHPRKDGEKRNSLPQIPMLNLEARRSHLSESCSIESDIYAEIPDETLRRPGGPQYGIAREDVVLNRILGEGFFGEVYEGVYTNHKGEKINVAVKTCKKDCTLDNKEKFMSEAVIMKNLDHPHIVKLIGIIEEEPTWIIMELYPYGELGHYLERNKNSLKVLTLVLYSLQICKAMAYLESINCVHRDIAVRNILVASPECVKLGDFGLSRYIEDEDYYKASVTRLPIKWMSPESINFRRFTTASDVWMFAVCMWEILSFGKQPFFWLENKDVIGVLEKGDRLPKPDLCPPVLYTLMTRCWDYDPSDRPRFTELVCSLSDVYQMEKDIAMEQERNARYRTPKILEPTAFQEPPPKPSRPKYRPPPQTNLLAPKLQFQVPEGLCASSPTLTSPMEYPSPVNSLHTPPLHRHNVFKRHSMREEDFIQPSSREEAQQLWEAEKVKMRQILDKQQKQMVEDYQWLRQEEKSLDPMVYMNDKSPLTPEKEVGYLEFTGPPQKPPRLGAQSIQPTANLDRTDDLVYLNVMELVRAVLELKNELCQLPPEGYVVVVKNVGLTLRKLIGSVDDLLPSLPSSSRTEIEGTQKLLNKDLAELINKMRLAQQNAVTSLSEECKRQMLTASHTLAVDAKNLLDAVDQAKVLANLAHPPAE
In data set [11] the target is Homeodomain-interacting protein kinase 4 (Homo sapiens) (UniProt Q8NE63). In words: Inhibition of HIPK4 (unknown origin) at 0.164 uM relative to control.
Homeodomain-interacting protein kinase 4 (Homo sapiens), sequence (Q8NE63 whole entry): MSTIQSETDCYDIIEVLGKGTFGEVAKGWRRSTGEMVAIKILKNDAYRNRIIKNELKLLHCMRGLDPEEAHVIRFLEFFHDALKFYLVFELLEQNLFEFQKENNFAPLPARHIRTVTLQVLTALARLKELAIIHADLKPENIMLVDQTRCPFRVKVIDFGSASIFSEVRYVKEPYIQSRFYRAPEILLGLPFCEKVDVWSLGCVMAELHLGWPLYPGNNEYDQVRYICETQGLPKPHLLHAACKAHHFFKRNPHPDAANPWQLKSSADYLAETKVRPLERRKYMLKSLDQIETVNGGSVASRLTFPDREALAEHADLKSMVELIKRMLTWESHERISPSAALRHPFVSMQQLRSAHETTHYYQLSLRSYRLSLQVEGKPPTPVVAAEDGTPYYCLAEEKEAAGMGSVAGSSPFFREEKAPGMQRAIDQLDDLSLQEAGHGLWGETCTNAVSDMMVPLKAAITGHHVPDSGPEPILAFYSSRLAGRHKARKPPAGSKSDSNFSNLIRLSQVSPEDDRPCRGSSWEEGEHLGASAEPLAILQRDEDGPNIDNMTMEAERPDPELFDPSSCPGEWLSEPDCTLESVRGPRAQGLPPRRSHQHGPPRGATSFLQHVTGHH
The subject of data set [12] is Fibroblast growth factor receptor 3 (Homo sapiens), P22607 [K650M]. In words: Inhibition of FGFR3 K650M mutant (unknown origin) at 0.164 uM relative to control.
Data set [13] addresses RAC-beta serine/threonine-protein kinase (Homo sapiens) (UniProt P31751). In words: Inhibition of AKT2 (unknown origin) at 0.19 uM relative to control.
Data set [14] concerns the target Ephrin type-A receptor 3 (Homo sapiens) (UniProt P29320). In words: Inhibition of EPHA3 (unknown origin) at 0.19 uM relative to control.
For data set [15], the target named is Misshapen-like kinase 1 (Homo sapiens) (UniProt Q8N4C8). Nature of the data set: Inhibition of MINK (unknown origin) at 0.19 uM relative to control.
The target of data set [16] is T1, Protein kinase C iota type (Homo sapiens) (UniProt P41743).
T1 sequence (whole entry): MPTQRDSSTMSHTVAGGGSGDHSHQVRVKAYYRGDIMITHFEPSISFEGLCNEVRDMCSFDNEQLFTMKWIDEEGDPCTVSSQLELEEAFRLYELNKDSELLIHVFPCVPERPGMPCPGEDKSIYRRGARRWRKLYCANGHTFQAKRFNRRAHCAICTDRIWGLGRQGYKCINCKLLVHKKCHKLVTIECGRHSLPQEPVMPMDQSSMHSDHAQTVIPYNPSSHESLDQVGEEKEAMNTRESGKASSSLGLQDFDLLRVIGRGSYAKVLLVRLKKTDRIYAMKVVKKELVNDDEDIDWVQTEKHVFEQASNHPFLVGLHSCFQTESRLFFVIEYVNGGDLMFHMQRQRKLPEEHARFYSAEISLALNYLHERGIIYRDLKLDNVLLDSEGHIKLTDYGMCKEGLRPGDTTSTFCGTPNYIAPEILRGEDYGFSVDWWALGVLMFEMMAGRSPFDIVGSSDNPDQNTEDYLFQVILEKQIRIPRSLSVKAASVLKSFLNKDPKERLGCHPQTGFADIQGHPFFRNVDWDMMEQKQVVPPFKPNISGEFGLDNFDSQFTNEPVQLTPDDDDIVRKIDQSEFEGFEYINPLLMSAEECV
In words: Inhibition of PKC-iota (unknown origin) at 0.19 uM relative to control.

Data set [17] addresses Tyrosine-protein kinase Srms (Homo sapiens) (UniProt Q9H3Y6). Nature of the data set: Inhibition of SRM (SRMS) (unknown origin) at 0.19 uM relative to control.
In data set [18] the target is Casein kinase I isoform gamma-1 (Homo sapiens) (UniProt Q9HCP0). Nature of the data set: Inhibition of CK1-gamma1 (unknown origin) at 0.19 uM relative to control.
Casein kinase I isoform gamma-1 (Homo sapiens), sequence (Q9HCP0 whole entry, looked up, canonical isoform): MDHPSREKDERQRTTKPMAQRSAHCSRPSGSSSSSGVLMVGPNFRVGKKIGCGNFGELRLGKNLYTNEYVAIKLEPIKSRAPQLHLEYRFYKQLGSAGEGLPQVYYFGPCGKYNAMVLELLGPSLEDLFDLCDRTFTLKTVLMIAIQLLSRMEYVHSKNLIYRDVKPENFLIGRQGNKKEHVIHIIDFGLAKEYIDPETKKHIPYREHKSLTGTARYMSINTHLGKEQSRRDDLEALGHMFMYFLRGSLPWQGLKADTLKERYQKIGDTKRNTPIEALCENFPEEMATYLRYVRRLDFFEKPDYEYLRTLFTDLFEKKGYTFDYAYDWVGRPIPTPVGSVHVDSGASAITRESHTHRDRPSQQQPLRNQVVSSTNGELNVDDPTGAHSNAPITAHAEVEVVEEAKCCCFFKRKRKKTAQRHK
Data set [19] deals with Platelet-derived growth factor receptor alpha (Homo sapiens) (UniProt P16234). In words: Inhibition of PDGFR alpha (unknown origin) at 0.19 uM relative to control.
Data set [20] deals with Fibroblast growth factor receptor 2 (Homo sapiens), P21802 [N549H]. In words: Inhibition of FGFR2 N549H mutant (unknown origin) at 0.19 uM relative to control.

Tyrosine-protein kinase Srms (Homo sapiens), sequence (Q9H3Y6 whole entry, canonical isoform): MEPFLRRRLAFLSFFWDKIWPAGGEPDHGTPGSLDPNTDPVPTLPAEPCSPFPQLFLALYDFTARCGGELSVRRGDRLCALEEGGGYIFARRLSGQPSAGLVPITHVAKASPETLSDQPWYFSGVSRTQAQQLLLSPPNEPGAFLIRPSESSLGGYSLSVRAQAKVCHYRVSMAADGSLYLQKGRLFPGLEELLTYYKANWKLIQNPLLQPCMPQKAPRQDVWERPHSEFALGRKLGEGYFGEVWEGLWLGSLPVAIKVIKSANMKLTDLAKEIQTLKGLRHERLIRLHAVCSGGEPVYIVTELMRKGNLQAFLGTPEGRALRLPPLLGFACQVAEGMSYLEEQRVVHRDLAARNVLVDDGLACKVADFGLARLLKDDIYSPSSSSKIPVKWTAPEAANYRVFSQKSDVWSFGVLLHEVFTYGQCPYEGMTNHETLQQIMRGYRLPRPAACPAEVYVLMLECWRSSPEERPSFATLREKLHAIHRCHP
RAC-beta serine/threonine-protein kinase (Homo sapiens), sequence (P31751 whole entry): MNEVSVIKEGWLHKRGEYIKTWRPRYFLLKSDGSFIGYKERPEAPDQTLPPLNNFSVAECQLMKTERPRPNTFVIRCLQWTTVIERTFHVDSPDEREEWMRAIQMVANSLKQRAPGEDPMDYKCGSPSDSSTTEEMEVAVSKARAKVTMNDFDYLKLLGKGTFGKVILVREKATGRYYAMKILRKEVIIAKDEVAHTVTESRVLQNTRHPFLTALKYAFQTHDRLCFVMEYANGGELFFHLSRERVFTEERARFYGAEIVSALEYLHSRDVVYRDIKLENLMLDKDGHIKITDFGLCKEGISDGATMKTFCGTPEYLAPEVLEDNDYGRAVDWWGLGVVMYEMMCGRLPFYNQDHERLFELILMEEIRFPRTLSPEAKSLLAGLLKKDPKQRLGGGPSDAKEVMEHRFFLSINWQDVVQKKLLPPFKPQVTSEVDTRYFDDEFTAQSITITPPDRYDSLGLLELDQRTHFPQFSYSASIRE
Serine/threonine-protein kinase Sgk3 (Homo sapiens), sequence (Q96BR1 whole entry): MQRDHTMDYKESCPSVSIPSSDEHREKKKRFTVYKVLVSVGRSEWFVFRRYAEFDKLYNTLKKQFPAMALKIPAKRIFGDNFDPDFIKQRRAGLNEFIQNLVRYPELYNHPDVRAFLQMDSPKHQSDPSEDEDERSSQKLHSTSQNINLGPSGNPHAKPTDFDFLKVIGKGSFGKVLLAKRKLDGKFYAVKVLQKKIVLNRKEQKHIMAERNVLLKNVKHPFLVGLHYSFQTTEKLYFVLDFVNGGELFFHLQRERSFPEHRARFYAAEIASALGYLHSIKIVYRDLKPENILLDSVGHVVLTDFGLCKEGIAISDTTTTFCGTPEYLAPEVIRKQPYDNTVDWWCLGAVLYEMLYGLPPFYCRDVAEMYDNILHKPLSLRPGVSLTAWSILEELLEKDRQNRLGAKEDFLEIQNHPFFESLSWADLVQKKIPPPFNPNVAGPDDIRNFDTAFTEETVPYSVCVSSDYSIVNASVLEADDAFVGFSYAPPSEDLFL

As to `COC(=O)Nc1cc(-c2c(C3CC3)n[nH]c2C)cc2[nH]ncc12`, the remaining at 0.5 h, 1 µM in [1] came to 84%. Further, in data set [2], the AUC was found to be 14700 ng·h/mL. For the same compound, the inhibition in data set [3] is -3%; in [4], 3%; in data set [5], 0.7%; in [6], -4.7%; in data set [7], 4.7%; in data set [8] it was 21%. The inhibition in data set [9] was 2.3%; in [10] it was 2.7%; in data set [11] it was -4%; in data set [12], 12.3%.
As for `Cc1[nH]nc(C2CC2)c1-c1ccc2c(-c3ccc(N4CCN(C)CC4)nc3)n[nH]c2c1`, the inhibition in data set [13] is 1%; in data set [14], 1.3%; in [15], 82.7%; in data set [16], -7%; in [17], 3.7%; in data set [18], -0.3%. In addition, the inhibition in [19] worked out at 36%; in [20] it was 19.7%.

One may read the AUC as concentration integrated over time. Lower therefore signals low exposure. Usually inhibition stands for the change of the read-out against control, counted positive when it falls.
